Data as given in ChEMBL document CHEMBL3352816, “Synthesis and antiproliferative activity of imidazo[2,1-b][1,3,4]thiadiazole derivatives” (Bioorg Med Chem Lett, 2014).
Calls of active or inactive are those of the source. The calls are words filed in the database; no cut-off is given here.

What was measured:
[1] = Growth inhibition of human Leukemia cells; type: functional; settings: for GI50 / TGI: Leukemia cell
[2] = Growth inhibition of human Ovarian cancer cells; type: functional; settings: Cancer cell lines
[3] = Growth inhibition of human Colon cancer cells; type: functional; settings: Cancer cell lines; for CC50: read-out: LC50 (the source's name)
[4] = Growth inhibition of human Breast cancer cells; type: functional; settings: Cancer cell lines
[5] = Growth inhibition of human NSCLC cells; type: functional
[6] = Growth inhibition of human Melanoma cells; type: functional; settings: Melanoma cell
[7] = Growth inhibition of human Prostate cancer cells; type: functional; settings: Cancer cell lines
[8] = Growth inhibition of human CNS cancer cells; type: functional; settings: Cancer cell lines
[9] = Growth inhibition of human Renal cancer cells; type: functional; settings: Cancer cell lines
[10] = tested on: REH; experiment: Cytotoxicity against human REH cells assessed as reduction in cell viability at 10 to 250 uM after 24 to 72 hrs by trypan blue exclusion assay; type: functional, cell-based
In short: (§1)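 Reh, K562 and Nalm6 leukemic cells were treated with 10, 50, 100 and 250 µM or with 0.1, 0.5, 1, 5 and 10 µM (compounds dissolved in DMSO). Viability was scored by trypan blue after 24, 48 and 72 h. DMSO-treated cells served as vehicle control.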

[11] = tested on: NALM-6; experiment: Cytotoxicity against human NALM6 cells assessed as reduction in cell viability at 10 to 250 uM after 24 to 72 hrs by trypan blue exclusion assay; type: functional, cell-based; in short: as §1
[12] = tested on: REH; experiment: Cytotoxicity against human REH cells assessed as reduction in cell viability at 100 to 250 uM after 48 to 72 hrs by MTT assay; type: functional, cell-based
In short: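 MTT viability read-out in leukemic cells treated with 10, 50, 100 and 250 µM or with 0.1, 0.5, 1, 5 and 10 µM. Cells harvested after 48 and 72 h. Compounds dissolved in DMSO.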

[13] = tested on: K562; experiment: Cytotoxicity against human K562 cells assessed as reduction in cell viability at 10 to 250 uM after 24 to 72 hrs by trypan blue exclusion assay; type: functional, cell-based; in short: as §1

| Compound | GI50 [1] | TGI [1] | GI50 [2] | TGI [2] | GI50 [3] | TGI [3] | GI50 [4] | TGI [4] | GI50 [5] | LC50 (concentration killing 50% of cells) [5] | TGI [5] | GI50 [6] | TGI [6] | GI50 [7] | TGI [7] | GI50 [8] | TGI [8] | GI50 [9] | TGI [9] | other results |
| --- | --- | --- | --- | --- | --- | --- | --- | --- | --- | --- | --- | --- | --- | --- | --- | --- | --- | --- | --- | --- |
| N#CSc1c(-c2ccccc2)nc2sc(Cc3ccccc3)nn12 | 13.5 µM | 57.5 µM | 9.8 µM | 79.4 µM | 11.2 µM | 91.2 µM | 7.4 µM | 75.9 µM | 6 µM | 97.7 µM | 75.9 µM | 20.9 µM | 85.1 µM | 15.5 µM | 40.7 µM | 4.4 µM | 77.6 µM | 15.1 µM | 70.8 µM | LC50 [2]: 97.7 µM; LC50 [9]: 95.5 µM |
| COc1ccc(-c2nc3sc(Cc4ccccc4)nn3c2SC#N)cc1 | 3.6 µM | 72.4 µM | 5.6 µM | 56.2 µM | 4.1 µM | 61.7 µM | 4.8 µM | 60.3 µM | 4.6 µM | 83.2 µM | 52.5 µM | 5.8 µM | 77.6 µM |  |  | 3.9 µM | 55 µM | 7.9 µM | 70.8 µM | LC50 [6]: 89.1 µM |
| Clc1ccc(-c2cn3nc(Cc4ccccc4)sc3n2)cc1 | 2.1 µM | 23.4 µM | 4.6 µM | 10.5 µM | 2.2 µM | 5.3 µM | 4 µM | 12 µM | 7.6 µM | 57.5 µM | 20.9 µM | 3.7 µM | 8.9 µM | 2.9 µM | 8.1 µM | 5 µM | 13.8 µM | 2.6 µM | 5.9 µM | LC50 (concentration causing 50% net cell kill) [1]: 95.5 µM; LC50 [2]: 30.9 µM; CC50 [3]: 14.1 µM; Activity [10]: Active; Activity [11]: Active; Activity [12]: Active; LC50 [4]: 49 µM; LC50 [6]: 21.9 µM; CC50 ([7]; read-out: LC50 (the source's name)): 23.4 µM; Activity [13]: Active; LC50 [8]: 34.7 µM; LC50 [9]: 15.1 µM |
| CO[C@H]1/C=C/O[C@@]2(C)Oc3c(C)c(O)c4c(O)c(cc(O)c4c3C2=O)NC(=O)/C(C)=C\C=C\[C@H](C)[C@H](O)[C@@H](C)[C@@H](O)[C@@H](C)[C@H](OC(C)=O)[C@@H]1C [RIFAMYCIN] | 3.2 µM |  | 18.6 µM |  | 10 µM |  | 16.6 µM |  | 14.5 µM |  |  | 15.5 µM |  | 10 µM |  | 21.4 µM |  | 15.9 µM |  |  |
| O=[N+]([O-])c1ccc(-c2nc3sc(Cc4ccccc4)nn3c2Br)cc1 | 69.2 µM |  | 6.3 µM | 83.2 µM | 52.5 µM | 83.2 µM | 17.4 µM | 79.4 µM | 12.6 µM |  | 56.2 µM | 40.7 µM |  | 42.7 µM |  | 3.4 µM | 47.9 µM | 3.7 µM | 64.6 µM |  |
| O=Cc1c(-c2ccc(F)cc2)nc2sc(CCC3CCCCC3)nn12 | 10.2 µM | 70.8 µM | 12.3 µM | 97.7 µM | 5.9 µM | 63.1 µM | 11.8 µM | 61.7 µM | 13.2 µM |  | 75.9 µM | 21.9 µM | 87.1 µM | 7.4 µM |  | 7.1 µM | 67.6 µM | 14.1 µM | 93.3 µM |  |
| O=Cc1c(-c2ccc([N+](=O)[O-])cc2)nc2sc(Cc3ccccc3)nn12 | 5.9 µM | 26.3 µM | 4.1 µM | 39.8 µM | 3.1 µM | 31.6 µM | 2.8 µM | 26.3 µM | 2.9 µM | 95.5 µM | 45.7 µM | 3.7 µM | 42.7 µM | 3 µM | 50.1 µM | 2.9 µM | 26.9 µM | 3.7 µM | 58.9 µM | LC50 (concentration causing 50% net cell kill) [1]: 69.2 µM; CC50 [3]: 85.1 µM; LC50 [4]: 83.2 µM; LC50 [8]: 83.2 µM |
